According to ChEMBL document CHEMBL1131493, “Inhibitors of farnesyl protein transferase. 4-Amido, 4-carbamoyl, and 4-carboxamido derivatives of 1-(8-chloro-6,11-dihydro-5H-benzo[5,6]- cyclohepta[1,2-b]pyridin-11-yl)piperazine and 1-(3-bromo-8-chloro-6,11- dihydro-5H-benzo[5,6]cyclohepta[1,2-b]pyridin-11-yl)piperazine” (J Med Chem, 1998):
Values belong to the compound of their own block, whether it stands above or below them.

Assays:
[1] = molecular target: geranylgeranyltransferase type-I (Rattus norvegicus, UniProt P53610+Q04631); experiment: Inhibition of rat Geranylgeranyl transferase (GGPT); type: protein-complex assay
[2] = molecular target: T1, Protein farnesyltransferase (Homo sapiens, UniProt P49354+P49356); experiment: In vitro inhibition of farnesyltransferase farnesylation of the H-ras oncogene; type: protein-complex assay
[3] = molecular target: T1, Protein farnesyltransferase; experiment: Inhibition of Farnesyltransferase from Ras-CVLS or Ras-CVLL in Cos-7 monkey kidney cells; type: cell-based, Chlorocebus aethiops
Cynomolgus monkey [4] = experiment: In vivo antitumor efficacy after peroral dose of 25 mg/kg in cynomolgus monkeys expressed as duration for which compound was present above IC50; type: ADME, organism-based, Macaca fascicularis; parameters: dose 25 mg/kg, route oral; conditions: po
Outline: (§1)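 Serum pharmacokinetics in nude mice or cynomolgus monkeys after oral (po) or iv dosing. Compounds were given as hydrochloride salts in 20% HPβCD unless otherwise noted. Other formulations were the hydrochloride salt in saline, the micronized free base in 20% HPβCD or corn oil (po) with saline for iv, or the hydrochloride salt in 0.4% methyl cellulose (po).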

Mus musculus [5] = experiment: In vivo antitumor efficacy after peroral dose of 25 mg/kg in mice expressed as duration for which compound was present above IC50; type: ADME, organism-based; parameters: dose 25 mg/kg, route oral; conditions: po; outline: as §1
[6] = In vivo antitumor efficacy in cynomolgus monkeys 0-8 hours after peroral dose of 25 mg/kg expressed as Area under the curve; type: ADME, organism-based, Macaca fascicularis; parameters: time < 8 hr, dose 25 mg/kg, route oral; conditions: cynomolgus monkey, po; outline: as §1
[7] = In vivo antitumor efficacy in nude mice by injecting a dose of 25 mg/kg iv and serum half-life was determined; type: ADME, organism-based; parameters: dose 25 mg/kg, route intravenous; conditions: mouse; outline: as §1
Mus musculus [8] = experiment: (§2) In vivo antitumor efficacy in nude mice 0-24 hr after peroral dose of 25 mg/kg expressed as Area under the curve; type: ADME, organism-based; parameters: time < 24 hr, dose 25 mg/kg, route oral; conditions: po, 24 h; outline: as §1
[9] = as §2; type: ADME, organism-based; parameters: time < 24 hr, dose 25 mg/kg, route oral; conditions: nude, mouse, po; outline: as §1
[10] = Oral bioavailability in mouse (nude) (dose of 25 mg/kg); type: ADME, organism-based; conditions: in vivo; outline: as §1
[11] = (§3) Maximal plasma concentration in nude mice after 25 mg/kg oral dose; type: ADME, organism-based; parameters: dose 25 mg/kg, route oral; conditions: mouse; outline: as §1
[12] = In vivo antitumor efficacy expressed as maximum plasma concentration after a peroral dose of 10 mg/kg in cynomolgus monkeys; type: ADME, organism-based, Macaca fascicularis; parameters: dose 10 mg/kg, route oral; conditions: cynomolgus monkey, po; outline: as §1
[13] = molecular target: T1, Protein farnesyltransferase; experiment: In vitro inhibition of farnesyltransferase farnesylation of H-ras at […]
[14] = Oral bioavailability in mouse (nude) (dose 25 mg/kg i.v.); type: ADME, organism-based; conditions: in vivo
[15] = In vivo antitumor efficacy in nude mice by injecting a dose of 25 mg/kg, as HCl salt in saline solution, iv and the serum half-life was determined; type: ADME, organism-based; parameters: dose 25 mg/kg, route intravenous; conditions: mouse
Mus musculus [16] = experiment: In vivo antitumor efficacy in nude mice by injecting a dose of 25 mg/kg, as HCl salt in saline solution, perorally and the duration of action was reported; type: ADME, organism-based; parameters: dose 25 mg/kg, route oral; conditions: po
[17] = as §3; type: ADME, organism-based; parameters: dose 25 mg/kg, route oral; conditions: mouse; remark: listed apart in the source
[18] = In vivo antitumor efficacy in nude mice by injecting a dose of 25 mg/kg, as HCl salt in saline solution, iv and the total drug exposure was determined. (0-24hr); type: ADME, organism-based; parameters: time < 24 hr, dose 25 mg/kg, route intravenous; conditions: mouse
[19] = In vivo antitumor efficacy in nude mice by injecting a dose of 25 mg/kg, as HCl salt in saline solution, perorally and the total drug exposure was determined (0-24hr); type: ADME, organism-based; parameters: time < 24 hr, dose 25 mg/kg, route oral; conditions: mouse, po
[20] = Maximal plasma concentration in cynomolgus monkeys after 10 mg/kg oral dose; type: ADME, organism-based, Macaca fascicularis; parameters: dose 10 mg/kg, route oral; conditions: cynomolgus monkey, plasma; outline: as §1
Cynomolgus monkey [21] = experiment: In vivo antitumor efficacy after peroral dose of 10 mg/kg in cynomolgus monkeys expressed as duration for which compound was present above IC50; type: ADME, organism-based, Macaca fascicularis; parameters: dose 10 mg/kg, route oral; conditions: po; outline: as §1
[22] = In vivo antitumor efficacy in nude mice 0-24 hr after intravenous dose of 25 mg/kg expressed as Area under the curve; type: ADME, organism-based; parameters: time < 24 hr, dose 25 mg/kg, route intravenous; conditions: mouse; outline: as §1
[23] = In vivo antitumor efficacy peroral dose of 25 mg/kg expressed as duration for which compound was present above IC50; type: ADME, organism-based; parameters: dose 25 mg/kg, route oral; conditions: po; outline: as §1

Structure (SMILES): O=C(Nc1ccccc1)N1CCN(C2c3ccc(Cl)cc3CCc3cccnc32)CC1 (stereo not given)
IC50 [1]: > 40000 nM
IC50 [2]: 1090 nM

Structure (SMILES): O=C(Cc1cccnc1)N1CCN(C2c3ccc(Cl)cc3CCc3cc(Br)cnc32)CC1 (stereo not given)
IC50 [1]: > 10000 nM
IC50 [2]: 170 nM
IC50 [3]: 850 nM

Structure (SMILES): O=C(Nc1cccnc1)N1CCN(C2c3ccc(Cl)cc3CCc3cc(Br)cnc32)CC1 (stereo not given)
IC50 [1]: > 10000 nM
IC50 [2]: 210 nM
IC50 [3]: 3700 nM

IC50 [1]: > 43000 nM
IC50 [2]: 1240 nM
IC50 [3]: 4900 nM
Structure (SMILES): CC(=O)C1CCC(C(=O)N2CCN(C3c4ccc(Cl)cc4CCc4cccnc43)CC2)CC1 (stereo not given)

Structure (SMILES): O=C(Cc1cc[n+]([O-])cc1)N1CCN([C@H]2c3ccc(Cl)cc3CCc3cc(Br)cnc32)CC1
Time above IC50 (Cynomolgus monkey [4]): 24 h
Time above IC50 (Mus musculus [5]): 7 h
IC50 [1]: > 76000 nM
AUC at 8 h [6]: 58100 ng·h/mL
half-life [7]: 1.9 h
AUC (Mus musculus [8]): 35300 ng·h/mL
AUC at 24 h [9]: 26100 ng·h/mL
bioavailability [10]: 100%
Cmax [11]: 24.6 µM
Cmax [12]: 8 µM

inhibition [13]: 0%
Structure (SMILES): CN(C(=O)N1CCN(C2c3ccc(Cl)cc3CCc3cccnc32)CC1)c1ccncc1 (stereo not given)

IC50 [1]: > 50000 nM
Structure (SMILES): O=C(C(c1ccccc1)c1ccccc1)N1CCN(C2c3ccc(Cl)cc3CCc3cccnc32)CC1 (stereo not given)

bioavailability [14]: 100%
half-life [15]: 0.5 h
IC50 [1]: > 35000 nM
Time above IC50 (Mus musculus [16]): 4 h
IC50 [2]: 50 nM
IC50 [3]: 750 nM
Cmax [17]: 80 µM
AUC at 24 h [18]: 9900 ng·h/mL
AUC at 24 h [19]: 33300 ng·h/mL
Structure (SMILES): CNC(=O)N1CCC(CC(=O)N2CCN(C3c4ccc(Cl)cc4CCc4cc(Br)cnc43)CC2)CC1 (stereo not given)

IC50 [1]: > 38000 nM
IC50 [2]: 41 nM
IC50 [3]: 530 nM
Structure (SMILES): CN1CCC(NC(=O)N2CCN(C3c4ccc(Cl)cc4CCc4cc(Br)cnc43)CC2)CC1 (stereo not given)

IC50 [1]: > 33000 nM
IC50 [2]: 100 nM
IC50 [3]: 1500 nM
Structure (SMILES): CCCNC(=O)N1CCC(CC(=O)N2CCN(C3c4ccc(Cl)cc4CCc4cc(Br)cnc43)CC2)CC1 (stereo not given)

Structure (SMILES): O=C(Cc1cc[n+]([O-])cc1)N1CCN(C2c3ccc(Cl)cc3C=Cc3cc(Br)cnc32)CC1 (stereo not given)
Cmax [20]: 1.9 µM
Time above IC50 (Cynomolgus monkey [21]): 31 h
AUC at 24 h [22]: 11700 ng·h/mL
IC50 [3]: 350 nM

Structure (SMILES): O=C(Cc1ccccn1)N1CCN(C2c3ccc(Cl)cc3CCc3cccnc32)CC1 (stereo not given)
IC50 [1]: > 46000 nM

Structure (SMILES): O=C(Cc1ccc[n+]([O-])c1)N1CCN(C2c3ccc(Cl)cc3CCc3cccnc32)CC1 (stereo not given)
Time above IC50 (Mus musculus [5]): 4 h
half-life [7]: 0.6 h
AUC at 24 h [9]: 11000 ng·h/mL
bioavailability [10]: 89%
AUC at 24 h [22]: 12300 ng·h/mL
Cmax [11]: 12 µM

IC50 [1]: > 40000 nM
Structure (SMILES): O=C(Nc1ccncc1)N1CCN(C2c3ccc(Cl)cc3CCc3cccnc32)CC1 (stereo not given)

Structure (SMILES): O=C(Cc1ccc(Br)cc1)N1CCN(C2c3ccc(Cl)cc3CCc3cccnc32)CC1 (stereo not given)
IC50 [1]: > 50000 nM
IC50 [3]: 5100 nM

IC50 [1]: > 38000 nM
Structure (SMILES): CN1CCC(CC(=O)N2CCN([C@@H]3c4ccc(Cl)cc4CCc4cc(Br)cnc43)CC2)CC1

bioavailability [14]: 100%
half-life [15]: 5.7 h
IC50 [1]: > 38000 nM
Time above IC50 (Mus musculus [16]): 24 h
Cmax [17]: 2 µM
AUC at 24 h [18]: 14900 ng·h/mL
AUC at 24 h [19]: 17000 ng·h/mL
Structure (SMILES): CN1CCCC(CC(=O)N2CCN(C3c4ccc(Cl)cc4CCc4cc(Br)cnc43)CC2)C1 (stereo not given)

Structure (SMILES): O=C(Oc1cccnc1)N1CCN([C@@H]2c3ccc(Cl)cc3CCc3cccnc32)CC1
IC50 [2]: 1280 nM
IC50 [3]: 6900 nM

Structure (SMILES): O=C(Cc1ccc[n+]([O-])c1)N1CCN(C2c3ccc(Cl)cc3CCc3cc(Br)cnc32)CC1 (stereo not given)
half-life [7]: 1 h
AUC at 24 h [9]: 34800 ng·h/mL
bioavailability [10]: 100%
AUC at 24 h [22]: 24000 ng·h/mL
Cmax [11]: 45.4 µM
Time above IC50 [23]: 6 h

Structure (SMILES): O=C(Nc1cccnc1)N1CCN(C2c3ccc(Cl)cc3CCc3cccnc32)CC1 (stereo not given)
IC50 [1]: > 46000 nM
IC50 [3]: 4800 nM
